Source: PubChem BioAssay (several laboratories)
CSC inhib: cancer stem cell inhibition; 300,000 tested, 1.1% active; cancer stem cell-like cells viability, luminescence; inhibition, % at 7.5 µM; in the data active means inhibition above about 75%; inconclusive means no clear call, values can overlap the other calls; tested in HMLE shEcad cells
TMEM16A inh: blocks the mouse calcium-activated chloride channel TMEM16A | normalized B-score (activity score, 25-100; higher = stronger inhibition) at 10 µM | Q8BHY3 | 310,000 tested, 1.2% active | HEK293 TMEM16A/YFP iodide influx fluorescence, ionomycin | AID 588511;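 active means ratio plate-corrected score three or more library SD toward inhibition, starting fluorescence score within five deviations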;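 further: score derived from kinetic fluorescence span divided by baseline fluorescence per well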
Beta cell apopt: blocks beta cell apoptosis; protection from apoptosis, % (concentration not given with the values); AID 435005; INS-1E cytokine-induced death, ATP luminescence, 48 h; percent of positive-control rescue, neutral wells zero; 300,000 tested, 0.8% active;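 active means Every replicate reaches about 75%, or at least half do and their mean reaches it too, limit read from the data; inconclusive means At least half of replicates reach the limit but their mean does not; inactive means Under half of replicates reach the limit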;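 further: higher means more ATP so stronger rescue from cytokine killing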
TMEM16A act: mouse TMEM16A channel activation, primary screen; Q8BHY3; HEK293 TMEM16A/YFP-H148Q/I152L, iodide quench fluorescence; hits give low values; B-score at 10 µM; 340,000 tested, 0.3% active;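 active means fluorescence-ratio B-score plate-corrected deviation score at least 3 library SD below zero, with starting fluorescence score within 5 deviations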;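 further: channel opened by trigger with iodide after compound preincubation; score built on the fluorescence ratio of max minus min over baseline; more negative score means more quench and so TMEM16A activation or potentiation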
MC4R antag cAMP: antagonists of human melanocortin 4 receptor (MC4R). P32245. MC4R-expressing cells, MTII-stimulated cAMP, LANCE TR-FRET. inhibition, % at 6.5 µM. 360,000 tested, 0.48% active. AID 540295;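 active means inhibition above its plate's cutoff, the mean of tested wells on that plate plus 3 SD, cut at about 29% in these data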
Target sequence (P32245 whole entry, looked up): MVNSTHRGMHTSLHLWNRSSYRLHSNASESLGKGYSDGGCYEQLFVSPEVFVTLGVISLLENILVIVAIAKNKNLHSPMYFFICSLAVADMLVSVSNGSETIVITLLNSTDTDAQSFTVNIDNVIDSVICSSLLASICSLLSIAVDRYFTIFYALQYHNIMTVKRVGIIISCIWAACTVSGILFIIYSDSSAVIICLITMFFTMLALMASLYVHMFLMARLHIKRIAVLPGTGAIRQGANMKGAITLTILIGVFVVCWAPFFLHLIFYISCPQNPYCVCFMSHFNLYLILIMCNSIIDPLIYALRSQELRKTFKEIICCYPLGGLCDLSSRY
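system = U2OS cells with stable human MC4R expression | also added = Melanotan II challenge after compound preincubation | dosing = one concentration, 6.5 µM nominal | incubation = compound 30 min, challenge 1 h, detection 1 h | measured by = TR-FRET with Eu-cAMP and labeled anti-cAMP, 671 nm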
MC4R barr agon: activates human MC4R beta-arrestin recruitment; 360,000 tested, 0.98% active; activation, % at 8.9 µM; U2OS MC4R beta-arrestin complementation, luminescence; percent of melanotan II response, DMSO zero;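 active means activation above a per-plate cutoff, the mean activation of sample wells on that plate plus 3 SD, cut at about 8% in these data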
TMEM16A reconf: re-confirmation of mouse TMEM16A chloride channel inhibitors; 2,300 tested, 39% active; HEK293 TMEM16A/YFP-H148Q, iodide quench fluorescence; ionomycin added to raise cell calcium; inhibition, % at 10 µM; AID 652189; shares compounds with TMEM16A inh;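 active means mean duplicate percent inhibition, scaled so buffer wells are 0 and the reference blocker 100, over three buffer SD above buffer mean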
TMEM16A Ca cntr: calcium mobilization counter-screen hit for TMEM16A inhibitor series; shares compounds with TMEM16A inh; 2,300 tested, 2% active; TMEM16A/YFP HEK293, Fluo4 calcium mobilization; calcium response (% of ionomycin), % at 10 µM;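 active means duplicate-averaged calcium signal over 20% of the ionomycin maximum, relative to buffer baseline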;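 further: each well's signal is peak minus trough fluorescence divided by its pre-addition baseline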
YFP-HEK293 quench: acts in parental YFP-HEK293 cells lacking TMEM16A, counter-screen | iodide YFP quench, ionomycin | 2,300 tested, under 10 active | YFP ratio F(max-min)/F0 at 10 µM | shares compounds with TMEM16A inh;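 active means yellow fluorescent protein signal ratio exceeding the buffer control mean by over 5 SD of those controls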;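 further: ratio is mean of duplicate wells from kinetic YFP trace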
ClC-1 inh: rat ClC-1 inhibition, TMEM16A specificity screen; shares compounds with TMEM16A inh; CHO ClC-1-YFP, iodide influx fluorescence quench; iodide control reads 0, buffer control 100; ratio percent, % at 10 µM; 2,300 tested, under 10 active; AID 652236;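 active means duplicate-mean ratio percent above the mean of iodide-only control wells, which defines zero, plus 5 of their SD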;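 further: higher percent means stronger block of ClC-1 iodide influx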
Of the large screens only hits and unclear results are named; the others gave an inactive call (follow-up assays come after a bar, where shown). The list is not random: actives were taken first. Their share in the collection is about 3.8%.

O=C(Cn1c(=O)n(-c2cccc(C(F)(F)F)c2)c(=O)c2sccc21)NCC1CCCO1 (centres undefined)	TMEM16A inh 25 | TMEM16A reconf inactive | TMEM16A Ca cntr inactive | YFP-HEK293 quench inactive | ClC-1 inh inactive
Cc1cc[n+](C2=C([O-])c3ccccc3C(=O)/C2=N\S(=O)(=O)c2cccs2)cc1C	none
CCOc1cc(NCc2ccccc2)c2ncn(C(C)C)c2c1	none (no result: CSC inhib, TMEM16A inh)
CCCn1c(=O)c(C(=O)NNC(=O)c2ccccc2Cl)c(O)c2ccccc21	TMEM16A inh 100, TMEM16A act -4.62 (no result: CSC inhib) | TMEM16A reconf inactive | TMEM16A Ca cntr inactive | YFP-HEK293 quench inactive | ClC-1 inh inactive
CC(=O)C(Cc1ccccc1)NC(=O)COc1ccc2c(c1)OCO2 (centres undefined)	none (no result: TMEM16A inh)
CC1CCN(c2oc(Cc3cccc4ccccc34)nc2C#N)CC1	TMEM16A inh 25 | TMEM16A reconf inactive | TMEM16A Ca cntr inactive | YFP-HEK293 quench inactive | ClC-1 inh inactive
CC(=O)c1sc(N/N=C/c2cccc([N+](=O)[O-])c2)nc1C	none
CCC(=O)Oc1ccc(C/C(=N\O)c2ccc(O)cc2O)o1	TMEM16A inh 25 (no result: CSC inhib, Beta cell apopt) | TMEM16A reconf 24.0% | TMEM16A Ca cntr inactive | YFP-HEK293 quench inactive | ClC-1 inh inactive
CCCc1cc(=O)[nH]c(SCC(=O)Nc2sc3c(c2C(N)=O)CCCC3)n1	none (no result: TMEM16A inh)
COc1ccccc1NS(=O)(=O)c1cc(NC(=O)c2ccc(Cl)nc2)ccc1Cl	TMEM16A inh 25 | TMEM16A reconf 26% | TMEM16A Ca cntr inactive | YFP-HEK293 quench inactive | ClC-1 inh inactive
CCCCCCCCCc1nc2sc3c(c2c(=O)n1NC(=O)c1ccccc1[N+](=O)[O-])CC(C)(C)OC3	CSC inhib 107, TMEM16A inh 25 | TMEM16A reconf inactive | TMEM16A Ca cntr inactive | YFP-HEK293 quench inactive | ClC-1 inh inactive
COc1cc(NC(=S)N2CCCC2)cc(OC)c1	none
CCCc1nnc(NC(=O)C(CC)OC(=O)c2cc(C)nc3ccccc23)s1 (centres undefined)	TMEM16A inh 100 | TMEM16A reconf inactive | TMEM16A Ca cntr inactive | YFP-HEK293 quench inactive | ClC-1 inh inactive
CC(C(=O)Nc1ccccc1C#N)N1C(=O)NC2(CCCCCC2)C1=O (centres undefined)	none (no result: CSC inhib, TMEM16A inh, Beta cell apopt)
Cc1ccc(CN2Cc3cccc4c3[C@@H](CC2=O)[C@H](O)[C@H](O)C4)cc1	none (no result: TMEM16A inh)
COc1ccc(C(=O)C2CCCN(C(=O)/C=C/c3cnc[nH]3)C2)c(C)c1 (centres undefined)	none
Cc1ccc(C(=O)NC(Cc2cccc(F)c2)C(=O)O)cc1 (centres undefined)	none (no result: CSC inhib, TMEM16A inh, Beta cell apopt)
O=C(OCCc1cc2ccccc2c(=O)o1)c1cccc(Br)c1	none (no result: TMEM16A inh)
O=S(=O)(Nc1nc2ccccc2nc1OCC(F)(F)F)c1cccs1	TMEM16A inh 25 | TMEM16A reconf inactive | TMEM16A Ca cntr inactive | YFP-HEK293 quench inactive | ClC-1 inh inactive
c1ccc(-c2ccc(-c3cnc4n3CCCCC4)cc2)cc1	none
CCCc1cc(C(=O)Nc2ccc(C(=O)c3ccccc3)cc2)n(C)n1	TMEM16A inh 100 | TMEM16A reconf 40% | TMEM16A Ca cntr inactive | YFP-HEK293 quench inactive | ClC-1 inh inactive
Oc1[nH]c2ccccc2c1N=Nc1ccccc1	none | TMEM16A reconf inactive | TMEM16A Ca cntr inactive | YFP-HEK293 quench inactive | ClC-1 inh inactive
N#Cc1c(NCc2ccccc2)ccnc1NCc1cccnc1	TMEM16A inh 100 | TMEM16A reconf 18% | TMEM16A Ca cntr inactive | YFP-HEK293 quench inactive | ClC-1 inh inactive
Cc1cccnc1CN1CCN(C(=O)c2cc(COc3ccc4ncccc4c3)on2)CC1	TMEM16A inh 25, Beta cell apopt 100 | TMEM16A reconf 22% | TMEM16A Ca cntr inactive | YFP-HEK293 quench inactive | ClC-1 inh inactive
Nc1c(-c2ccccc2)nc(Cl)nc1-c1ccccc1	none
COc1cc(NS(=O)(=O)c2ccc(Br)s2)cc(OC)c1	TMEM16A inh 25 | TMEM16A reconf 32% | TMEM16A Ca cntr inactive | YFP-HEK293 quench inactive | ClC-1 inh inactive
CCOc1ccccc1NC(=O)COC(=O)c1c(CC)noc1C	none (no result: CSC inhib, TMEM16A inh, Beta cell apopt)
Cc1ccc(OCCCC(=O)NC2CCCCC2)cc1	none
Cc1ccc(C(C)(C)C)cc1S(=O)(=O)Nc1nc2ccccc2nc1Cl	TMEM16A inh 100 | TMEM16A reconf 40% | TMEM16A Ca cntr inactive | YFP-HEK293 quench inactive | ClC-1 inh inactive
COCCCNC(=S)N1CCN(c2nc(-c3ccccc3)cs2)CC1	TMEM16A inh 25 | TMEM16A reconf inactive | TMEM16A Ca cntr inactive | YFP-HEK293 quench inactive | ClC-1 inh inactive
O=C(NCCC(F)(F)F)c1cccc2c(-c3ccc(F)c(F)c3)coc12	none (no result: CSC inhib, TMEM16A inh, Beta cell apopt, TMEM16A act)
COCC(N)(c1ccccc1)c1nc2ccccc2n1C (centres undefined)	TMEM16A inh 25 (no result: Beta cell apopt) | TMEM16A reconf inactive | TMEM16A Ca cntr inactive | YFP-HEK293 quench inactive | ClC-1 inh inactive
COCC(C)n1c(C)cc(C(=O)COC(=O)c2oc3ccccc3c2C)c1C (centres undefined)	TMEM16A inh 100 | TMEM16A reconf 26% | TMEM16A Ca cntr inactive | YFP-HEK293 quench inactive | ClC-1 inh inactive
O=C(COC(=O)c1cccnc1Cl)Nc1ccc(N2CCCCC2)cc1	none (no result: CSC inhib, TMEM16A inh)
CCN(CC)S(=O)(=O)c1ccc(N/N=C(\C)c2ccc3c(c2)OCO3)c([N+](=O)[O-])c1	none
CCCC(C(=O)N(C)CC(=O)Nc1ccc(N2CCOCC2)cc1)c1ccccc1 (centres undefined)	none
O=C(Oc1ccc(Cl)c2ccccc12)N1CCCCC1	TMEM16A inh 25 | TMEM16A reconf inactive | TMEM16A Ca cntr inactive | YFP-HEK293 quench inactive | ClC-1 inh inactive
O=C(CCc1ccccc1)NNC(=S)NC(=O)c1ccc(Cl)cc1	TMEM16A inh 100 (no result: Beta cell apopt, TMEM16A act, MC4R antag cAMP, MC4R barr agon) | TMEM16A reconf 25% | TMEM16A Ca cntr 65% | YFP-HEK293 quench inactive | ClC-1 inh inactive
CCOC(=O)C1=C(C)NC2=C(C(=O)C(C(=O)OC)C(C)C2)C1c1ccc(OC)c(O)c1 (centres undefined)	TMEM16A inh 25 | TMEM16A reconf inactive | TMEM16A Ca cntr inactive | YFP-HEK293 quench inactive | ClC-1 inh inactive
